Activity calls are given as the source filed them. The calls are words filed in the database; no cut-off is given here.
Assays:
Integrin alpha-V/beta-6 = Integrin alpha-V/beta-6 (Homo sapiens, UniProt P06756+P18564); experiment: Inhibition of human recombinant integrin alphavbeta6 incubated for 1 hr by ELISA assay; assay type: protein-complex assay
Human alphaherpesvirus 1 [1] = experiment: Antiviral activity against HSV-1 R8102 infected in HEK293T cells assessed as inhibition of viral replication using ONPG as substrate incubated for 1 hrs followed by viral infection measured after 90 mins by microplate reader analysis; assay type: functional, organism-based; conditions: dose <= 1000.0 µM, DDE = dose-dependent effect
How it was run: (§1)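 Peptides were dissolved at 10 mM (stock) in serum-free DMEM and neutralized with Tris-HCl. 293T cells (low endogenous αvβ6/αvβ8) were pretreated with increasing peptide concentrations for 1 h at 37 °C. Cells were then infected with lacZ-reporter R8102 at MOI 5 PFU/cell for 90 min at 37 °C with peptide. After rinsing, cells were incubated 8 h without peptide. Infection was read as β-galactosidase activity with ONPG; triplicate, SD.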

Human alphaherpesvirus 1 [2] = experiment: Antiviral activity against HSV-1 R8102 infected in HEK293T cells assessed as inhibition of viral replication at 500 to 1000 uM using ONPG as substrate incubated for 1 hrs followed by viral infection measured after 90 mins by microplate reader analysis relative to control; assay type: functional; set-up: scale not given: the % may be the effect or the level left; conditions: dose 500-1000 µM; how it was run: as §1
Human alphaherpesvirus 1 [3] = experiment: Antiviral activity against HSV-1 K26GFP infected in J cells expressing nectin1 plus alphavbeta6/alphavbeta8 integrin at 700 uM incubated for 48 hrs followed by viral infection measured after 16 hrs by fluorescent microscopy; assay type: functional, organism-based; conditions: time 64.0 hrs
How it was run: (§2)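 J cells were transfected with nectin1 (75 ng DNA/24 well) plus αv+β6, αv+β8, or both integrin plasmids (300 ng each). Total DNA was made up to 675 ng with Erb-2 plasmid. At 48 h, cells got 700 μM peptide for 1 h at 37 °C, then K26GFP at 1 PFU/cell for 90 min with peptide. Acid wash (pH 3), then 16 h without peptide. EGFP was read by fluorescence microscopy and flow cytometry MFI (≥10 000 events); triplicates ± SD.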

Human alphaherpesvirus 1 [4] = experiment: Antiviral activity against HSV-1 K26GFP infected in J cells expressing nectin1 plus alphavbeta6 integrin at 700 uM incubated for 48 hrs followed by viral infection measured after 16 hrs by fluorescent microscopy; assay type: functional, organism-based; conditions: time 64.0 hrs; how it was run: as §2
Human alphaherpesvirus 1 [5] = experiment: Antiviral activity against HSV-1 K26GFP infected in J cells expressing nectin1 plus alphavbeta8 integrin at 700 uM incubated for 48 hrs followed by viral infection measured after 16 hrs by fluorescent microscopy; assay type: functional, organism-based; conditions: time 64.0 hrs; how it was run: as §2
Human alphaherpesvirus 1 [6] = experiment: Antiviral activity against HSV-1 K26GFP infected in J cells expressing nectin1 plus alphavbeta6/alphavbeta8 integrin assessed as alphavbeta6/alphavbeta8 receptor internalization at 700 uM incubated for 1 hrs followed by viral infection by flow cytometry assay; assay type: functional, organism-based
How it was run: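 Transfected J cells expressed nectin1 plus both αvβ6 and αvβ8 (48 h post-transfection) and were treated with 700 μM peptide for 1 h at 37 °C. Surface β6 and β8 were stained for 1 h at 4 °C with APC-conjugated mAbs outside the RGD-binding site. Nectin1 was stained with R1.302 plus APC secondary. Read-out was flow cytometry APC MFI of gated cells, ≥10 000 events; triplicates ± SD.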

Human alphaherpesvirus 1 [7] = experiment: Inhibition of HSV-1 soluble gH binding to alphavbeta6/alphavbeta8 integrin expressed in […] J cells at 700 uM incubated for 1 hr by flow cytometry assay; assay type: cell-based
How it was run: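 J cells were transfected with nectin1 plus αvβ6 and αvβ8 and, 48 h later, exposed to 700 μM peptide for 1 h at 37 °C. They were then incubated for 1 h at 4 °C with 2 μM One-STrEP-tagged soluble gH in DMEM/5% FBS/30 mM HEPES. Soluble gB served as the control protein. Binding was detected with PE-Strep-Tactin (1 h, 4 °C) as flow cytometry MFI (≥10 000 events); triplicates ± SD.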

Chain of Integrin alpha-V/beta-6 (P06756 31-889 limits assumed): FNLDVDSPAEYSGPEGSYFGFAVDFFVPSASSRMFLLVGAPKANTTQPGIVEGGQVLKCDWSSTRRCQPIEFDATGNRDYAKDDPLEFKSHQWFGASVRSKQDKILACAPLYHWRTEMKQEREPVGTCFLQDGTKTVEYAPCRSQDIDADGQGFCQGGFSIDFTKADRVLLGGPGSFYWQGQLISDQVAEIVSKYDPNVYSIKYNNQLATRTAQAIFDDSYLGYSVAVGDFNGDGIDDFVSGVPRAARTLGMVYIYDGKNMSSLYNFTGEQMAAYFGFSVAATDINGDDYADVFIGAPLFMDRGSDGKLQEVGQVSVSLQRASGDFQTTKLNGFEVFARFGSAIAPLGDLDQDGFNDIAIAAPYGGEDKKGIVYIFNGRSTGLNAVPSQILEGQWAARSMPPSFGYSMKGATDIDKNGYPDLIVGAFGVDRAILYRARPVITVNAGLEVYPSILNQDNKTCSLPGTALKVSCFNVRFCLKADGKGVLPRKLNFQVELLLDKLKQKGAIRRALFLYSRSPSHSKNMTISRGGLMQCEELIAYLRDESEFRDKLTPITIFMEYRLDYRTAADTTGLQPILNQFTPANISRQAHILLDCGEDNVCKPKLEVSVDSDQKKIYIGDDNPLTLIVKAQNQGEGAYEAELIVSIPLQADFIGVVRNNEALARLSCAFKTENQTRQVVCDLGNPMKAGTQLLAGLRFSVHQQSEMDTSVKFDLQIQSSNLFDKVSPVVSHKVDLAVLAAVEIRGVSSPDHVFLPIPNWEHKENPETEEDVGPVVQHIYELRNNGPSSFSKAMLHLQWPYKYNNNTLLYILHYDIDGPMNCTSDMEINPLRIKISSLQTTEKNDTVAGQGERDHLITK
Chain of Integrin alpha-V/beta-6 (P06756 891-1048 limits assumed): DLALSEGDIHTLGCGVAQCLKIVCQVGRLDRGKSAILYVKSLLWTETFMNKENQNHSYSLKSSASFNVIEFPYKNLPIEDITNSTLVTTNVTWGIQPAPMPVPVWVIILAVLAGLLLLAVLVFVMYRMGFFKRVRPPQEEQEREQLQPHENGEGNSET
Chain of Integrin alpha-V/beta-6 (P18564 22-788 limits assumed): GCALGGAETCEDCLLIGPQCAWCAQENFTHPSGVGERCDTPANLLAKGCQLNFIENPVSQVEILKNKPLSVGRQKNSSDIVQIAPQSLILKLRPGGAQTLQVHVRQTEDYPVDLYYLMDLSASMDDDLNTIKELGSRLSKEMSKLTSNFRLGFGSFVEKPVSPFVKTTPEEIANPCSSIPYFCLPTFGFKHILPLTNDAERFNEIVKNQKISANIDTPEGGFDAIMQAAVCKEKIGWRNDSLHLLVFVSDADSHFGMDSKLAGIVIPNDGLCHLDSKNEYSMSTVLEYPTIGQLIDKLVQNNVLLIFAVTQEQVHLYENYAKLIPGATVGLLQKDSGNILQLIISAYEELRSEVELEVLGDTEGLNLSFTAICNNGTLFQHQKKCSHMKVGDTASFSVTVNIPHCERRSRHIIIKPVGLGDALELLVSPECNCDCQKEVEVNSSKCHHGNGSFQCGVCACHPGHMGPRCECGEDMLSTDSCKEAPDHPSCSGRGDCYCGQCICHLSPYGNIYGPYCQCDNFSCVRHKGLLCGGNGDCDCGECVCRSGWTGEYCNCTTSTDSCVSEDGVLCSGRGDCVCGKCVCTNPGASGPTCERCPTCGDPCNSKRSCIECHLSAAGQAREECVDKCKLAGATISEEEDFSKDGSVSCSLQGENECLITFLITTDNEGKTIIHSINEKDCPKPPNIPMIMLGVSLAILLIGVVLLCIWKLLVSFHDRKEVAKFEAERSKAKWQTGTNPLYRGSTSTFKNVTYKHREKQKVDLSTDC

CC(C)C[C@H](NC(=O)[C@H](CO)NC(=O)[C@H](CC(=O)O)NC(=O)[C@H](CC(C)C)NC(=O)[C@H](CC(=O)O)NC(=O)[C@@H](NC(=O)[C@@H](N)CCCNC(=N)N)[C@@H](C)O)C(=O)N[C@@H](CCCNC(=N)N)C(=O)N[C@H](C(=O)O)[C@@H](C)O
IC50 (Integrin alpha-V/beta-6): 38 nM

CN1C(=O)[C@H](C2CCCCC2)NC(=O)[C@H](CC(=O)O)NC(=O)CNC(=O)[C@H](CCCNC(=N)N)NC(=O)CC[C@H]1C(N)=O
Activity (Human alphaherpesvirus 1 [1]): Dde | Activity (Human alphaherpesvirus 1 [2]): 70% | Activity (Human alphaherpesvirus 1 [3]): Active | Activity (Human alphaherpesvirus 1 [4]): Active | Activity (Human alphaherpesvirus 1 [5]): Active | Activity (Human alphaherpesvirus 1 [6]): Active | inhibition (Human alphaherpesvirus 1 [7]): Active

N=C(N)NCCC[C@@H]1NC(=O)CC[C@@H](C(N)=O)NC(=O)[C@H](C2CCCCC2)NC(=O)[C@H](CC(=O)O)NC(=O)CNC1=O
Activity (Human alphaherpesvirus 1 [1]): Dde | Activity (Human alphaherpesvirus 1 [4]): Active

CN1C(=O)CNC(=O)[C@H](CCCNC(=N)N)NC(=O)CC[C@@H](C(N)=O)NC(=O)[C@H](C2CCCCC2)NC(=O)[C@@H]1CC(=O)O
IC50 (Integrin alpha-V/beta-6): > 5000 nM

Source: ChEMBL document CHEMBL5214901 (J Med Chem, 2021)
